Laboratory results from ChEMBL document CHEMBL5653631, “A Potent and Selective ULK1 Inhibitor Suppresses Autophagy and Sensitizes Cancer Cells to Nutrient Stress” (iScience, 2018).

Tests used:
[1] = biological target: Calcium/calmodulin-dependent protein kinase type II subunit delta (Homo sapiens) (UniProt Q13557); assay: Inhibition of human recombinant CaMK2d at 500 nM related to control ULK1
[2] = biological target: Mitogen-activated protein kinase 10 (Homo sapiens) (UniProt P53779); assay: Inhibition of human recombinant JNK3 at 500 nM in presence of ATP by radiometric assay relative to control
[3] = biological target: RAC-gamma serine/threonine-protein kinase (Homo sapiens) (UniProt Q9Y243); assay: Inhibition of human recombinant AKT3 at 500 nM related to control ULK1
[4] = biological target: T1, Phosphorylase b kinase gamma catalytic chain, liver/testis isoform (Homo sapiens) (UniProt P15735); assay: Inhibition of human recombinant PHKg2 at 500 nM related to control ULK1
T1 sequence (whole entry): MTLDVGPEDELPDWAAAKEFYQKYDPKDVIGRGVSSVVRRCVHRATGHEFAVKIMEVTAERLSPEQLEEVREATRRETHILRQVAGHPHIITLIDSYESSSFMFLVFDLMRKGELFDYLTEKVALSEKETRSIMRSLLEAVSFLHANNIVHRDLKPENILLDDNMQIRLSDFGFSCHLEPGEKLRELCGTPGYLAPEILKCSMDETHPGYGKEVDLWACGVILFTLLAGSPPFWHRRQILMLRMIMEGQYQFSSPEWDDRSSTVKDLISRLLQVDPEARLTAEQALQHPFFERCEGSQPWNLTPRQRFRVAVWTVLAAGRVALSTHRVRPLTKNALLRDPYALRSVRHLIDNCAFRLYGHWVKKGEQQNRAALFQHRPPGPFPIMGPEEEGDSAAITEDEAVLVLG

[5] = biological target: T2, Dual specificity mitogen-activated protein kinase kinase 6 (Homo sapiens) (UniProt P52564); assay: Inhibition of human recombinant MAP2K6 at 15 nM in presence of ATP by radiometric assay relative to control
T2 sequence (whole entry): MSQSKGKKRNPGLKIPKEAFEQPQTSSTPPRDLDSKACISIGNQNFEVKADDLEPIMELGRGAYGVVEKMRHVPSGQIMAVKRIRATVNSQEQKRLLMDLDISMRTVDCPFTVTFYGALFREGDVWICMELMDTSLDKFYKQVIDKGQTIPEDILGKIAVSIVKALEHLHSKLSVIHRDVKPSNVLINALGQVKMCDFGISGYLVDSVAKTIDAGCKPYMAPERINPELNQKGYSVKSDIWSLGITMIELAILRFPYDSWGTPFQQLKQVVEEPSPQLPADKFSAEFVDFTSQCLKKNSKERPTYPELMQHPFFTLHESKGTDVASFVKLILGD

[6] = biological target: Epithelial discoidin domain-containing receptor 1 (Homo sapiens) (UniProt Q08345); assay: Inhibition of human recombinant DDR1 at 15 nM related to control ULK1
[7] = biological target: T3, Aurora kinase A (Homo sapiens) (UniProt O14965); assay: Inhibition of human recombinant AurA at 15 nM related to control ULK1
T3 sequence (whole entry): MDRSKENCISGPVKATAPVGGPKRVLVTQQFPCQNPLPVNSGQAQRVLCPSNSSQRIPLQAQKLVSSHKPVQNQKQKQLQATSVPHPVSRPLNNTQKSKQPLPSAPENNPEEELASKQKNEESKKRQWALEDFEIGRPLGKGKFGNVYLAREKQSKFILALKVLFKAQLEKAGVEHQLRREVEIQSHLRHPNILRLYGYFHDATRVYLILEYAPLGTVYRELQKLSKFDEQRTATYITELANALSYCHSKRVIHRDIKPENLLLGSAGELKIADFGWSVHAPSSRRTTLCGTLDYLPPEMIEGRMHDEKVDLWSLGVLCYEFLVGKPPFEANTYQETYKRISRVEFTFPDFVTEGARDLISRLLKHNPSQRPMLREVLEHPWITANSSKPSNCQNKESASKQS
Procedure, shortened: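 Panel of 327 recombinant human kinases, each assayed in vitro by radiometric activity assay in duplicate at a single inhibitor concentration per compound, chosen with reference to its ULK1 inhibition. Activity remaining was expressed as percent of vehicle control, and percent inhibition was calculated as 100 minus percent activity remaining.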

[8] = biological target: T4, Ephrin type-A receptor 8 (Homo sapiens) (UniProt P29322); assay: Inhibition of human recombinant EphA8 at 15 nM in presence of ATP by radiometric assay relative to control
T4 sequence (whole entry): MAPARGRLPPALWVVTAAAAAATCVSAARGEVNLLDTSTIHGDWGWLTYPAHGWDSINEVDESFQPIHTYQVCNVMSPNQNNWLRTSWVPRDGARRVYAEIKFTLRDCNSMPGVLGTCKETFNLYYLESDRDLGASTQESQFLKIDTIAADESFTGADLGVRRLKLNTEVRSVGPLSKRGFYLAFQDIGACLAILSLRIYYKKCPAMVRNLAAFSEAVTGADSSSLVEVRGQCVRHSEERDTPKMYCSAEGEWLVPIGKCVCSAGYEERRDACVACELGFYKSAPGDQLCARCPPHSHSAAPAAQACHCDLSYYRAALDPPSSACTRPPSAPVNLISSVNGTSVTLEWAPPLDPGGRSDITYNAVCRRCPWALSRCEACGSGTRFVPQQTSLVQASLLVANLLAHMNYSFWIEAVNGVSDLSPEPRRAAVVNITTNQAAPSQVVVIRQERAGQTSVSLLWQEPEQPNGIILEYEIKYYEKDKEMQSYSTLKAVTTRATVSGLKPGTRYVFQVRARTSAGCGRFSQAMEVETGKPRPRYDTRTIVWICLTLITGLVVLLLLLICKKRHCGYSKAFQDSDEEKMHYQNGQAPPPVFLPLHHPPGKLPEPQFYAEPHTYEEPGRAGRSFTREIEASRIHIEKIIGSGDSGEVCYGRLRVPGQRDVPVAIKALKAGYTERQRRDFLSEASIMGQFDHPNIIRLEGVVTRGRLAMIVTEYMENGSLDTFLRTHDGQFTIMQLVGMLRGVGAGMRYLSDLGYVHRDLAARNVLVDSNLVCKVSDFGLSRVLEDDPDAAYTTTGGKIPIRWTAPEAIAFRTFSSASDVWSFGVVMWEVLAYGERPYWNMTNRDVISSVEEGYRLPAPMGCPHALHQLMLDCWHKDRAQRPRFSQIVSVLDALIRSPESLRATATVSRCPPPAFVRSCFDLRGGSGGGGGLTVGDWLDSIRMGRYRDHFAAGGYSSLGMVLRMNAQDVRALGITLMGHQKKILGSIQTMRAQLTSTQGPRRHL

[9] = biological target: Cyclin-dependent kinase 9 (Homo sapiens) (UniProt P50750); assay: Inhibition of human recombinant CDK9 at 15 nM related to control ULK1
[10] = biological target: Mitogen-activated protein kinase kinase kinase 9 (Homo sapiens) (UniProt P80192); assay: Inhibition of human recombinant MLK1 at 40 nM related to control ULK1
[11] = biological target: Protein kinase C beta type (Homo sapiens) (UniProt P05771); assay: Inhibition of human recombinant PKCb at 40 nM related to control ULK1
Chain of Protein kinase C beta type (Homo sapiens) (P05771 2-671 limits assumed): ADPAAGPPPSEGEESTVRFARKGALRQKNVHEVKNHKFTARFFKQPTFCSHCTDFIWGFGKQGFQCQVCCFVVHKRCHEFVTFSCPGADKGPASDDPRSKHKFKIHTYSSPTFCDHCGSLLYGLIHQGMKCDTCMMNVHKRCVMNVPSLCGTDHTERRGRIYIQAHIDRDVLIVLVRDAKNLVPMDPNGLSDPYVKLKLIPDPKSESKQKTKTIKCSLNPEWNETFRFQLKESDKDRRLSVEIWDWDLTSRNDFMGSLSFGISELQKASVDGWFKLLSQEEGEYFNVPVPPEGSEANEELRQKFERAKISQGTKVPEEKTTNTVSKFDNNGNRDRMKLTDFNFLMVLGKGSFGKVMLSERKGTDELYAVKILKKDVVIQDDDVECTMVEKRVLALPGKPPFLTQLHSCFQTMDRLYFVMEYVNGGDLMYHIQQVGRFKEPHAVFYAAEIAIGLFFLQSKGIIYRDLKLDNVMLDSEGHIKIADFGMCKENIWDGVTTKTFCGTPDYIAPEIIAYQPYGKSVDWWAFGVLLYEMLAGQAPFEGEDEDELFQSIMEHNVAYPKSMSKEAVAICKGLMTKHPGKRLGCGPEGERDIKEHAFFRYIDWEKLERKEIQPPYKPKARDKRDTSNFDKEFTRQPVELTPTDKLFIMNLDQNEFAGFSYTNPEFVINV

Chain of RAC-gamma serine/threonine-protein kinase (Homo sapiens) (Q9Y243 whole entry, canonical isoform): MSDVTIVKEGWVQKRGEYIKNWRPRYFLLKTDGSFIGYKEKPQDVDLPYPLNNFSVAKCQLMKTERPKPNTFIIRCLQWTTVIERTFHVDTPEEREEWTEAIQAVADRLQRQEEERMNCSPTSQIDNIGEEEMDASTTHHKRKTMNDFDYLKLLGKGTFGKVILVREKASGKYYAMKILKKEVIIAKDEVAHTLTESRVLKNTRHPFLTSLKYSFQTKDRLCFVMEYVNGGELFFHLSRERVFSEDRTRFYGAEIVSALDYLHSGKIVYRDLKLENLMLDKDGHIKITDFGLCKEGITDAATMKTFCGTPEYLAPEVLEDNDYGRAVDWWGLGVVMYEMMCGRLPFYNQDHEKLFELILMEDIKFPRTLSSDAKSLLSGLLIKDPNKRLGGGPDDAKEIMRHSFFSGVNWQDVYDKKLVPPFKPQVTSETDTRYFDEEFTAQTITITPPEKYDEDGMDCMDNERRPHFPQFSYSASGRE
Chain of Calcium/calmodulin-dependent protein kinase type II subunit delta (Homo sapiens) (Q13557 whole entry): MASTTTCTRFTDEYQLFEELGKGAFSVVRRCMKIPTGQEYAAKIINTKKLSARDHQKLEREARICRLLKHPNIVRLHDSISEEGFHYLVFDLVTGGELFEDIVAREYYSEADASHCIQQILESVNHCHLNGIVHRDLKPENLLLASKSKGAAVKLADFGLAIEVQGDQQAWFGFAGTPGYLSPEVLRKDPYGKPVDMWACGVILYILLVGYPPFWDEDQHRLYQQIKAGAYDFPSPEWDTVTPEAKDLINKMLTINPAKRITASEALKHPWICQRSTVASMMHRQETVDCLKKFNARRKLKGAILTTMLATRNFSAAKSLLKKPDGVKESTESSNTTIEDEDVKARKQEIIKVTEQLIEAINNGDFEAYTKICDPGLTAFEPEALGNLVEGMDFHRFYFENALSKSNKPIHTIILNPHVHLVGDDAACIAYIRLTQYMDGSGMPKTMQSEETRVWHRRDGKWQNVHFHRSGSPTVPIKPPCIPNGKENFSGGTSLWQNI
Chain of Epithelial discoidin domain-containing receptor 1 (Homo sapiens) (Q08345 whole entry, the tested form may be a part): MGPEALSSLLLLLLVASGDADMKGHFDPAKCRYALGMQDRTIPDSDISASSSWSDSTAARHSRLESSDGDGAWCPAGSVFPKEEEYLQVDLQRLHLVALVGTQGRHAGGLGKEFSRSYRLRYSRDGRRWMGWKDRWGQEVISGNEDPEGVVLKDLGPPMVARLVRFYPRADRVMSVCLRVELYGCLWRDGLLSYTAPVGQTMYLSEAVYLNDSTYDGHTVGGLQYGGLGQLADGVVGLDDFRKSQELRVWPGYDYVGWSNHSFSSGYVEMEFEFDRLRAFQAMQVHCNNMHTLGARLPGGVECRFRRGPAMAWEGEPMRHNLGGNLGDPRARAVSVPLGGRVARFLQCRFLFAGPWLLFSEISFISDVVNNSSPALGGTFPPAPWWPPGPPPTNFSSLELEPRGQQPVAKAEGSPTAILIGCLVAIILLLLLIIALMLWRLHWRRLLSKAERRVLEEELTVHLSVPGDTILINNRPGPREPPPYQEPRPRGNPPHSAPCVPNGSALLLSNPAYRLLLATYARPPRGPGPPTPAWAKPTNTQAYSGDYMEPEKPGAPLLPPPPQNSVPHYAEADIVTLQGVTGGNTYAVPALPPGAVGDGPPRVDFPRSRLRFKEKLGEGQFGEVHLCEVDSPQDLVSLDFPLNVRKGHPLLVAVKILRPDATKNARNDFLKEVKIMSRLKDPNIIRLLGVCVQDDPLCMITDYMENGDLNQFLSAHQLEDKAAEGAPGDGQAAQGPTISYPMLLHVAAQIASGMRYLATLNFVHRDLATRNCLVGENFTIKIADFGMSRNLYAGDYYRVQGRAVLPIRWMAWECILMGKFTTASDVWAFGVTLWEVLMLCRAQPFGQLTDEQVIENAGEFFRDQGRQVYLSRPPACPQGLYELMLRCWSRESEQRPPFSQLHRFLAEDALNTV
Chain of Cyclin-dependent kinase 9 (Homo sapiens) (P50750 whole entry): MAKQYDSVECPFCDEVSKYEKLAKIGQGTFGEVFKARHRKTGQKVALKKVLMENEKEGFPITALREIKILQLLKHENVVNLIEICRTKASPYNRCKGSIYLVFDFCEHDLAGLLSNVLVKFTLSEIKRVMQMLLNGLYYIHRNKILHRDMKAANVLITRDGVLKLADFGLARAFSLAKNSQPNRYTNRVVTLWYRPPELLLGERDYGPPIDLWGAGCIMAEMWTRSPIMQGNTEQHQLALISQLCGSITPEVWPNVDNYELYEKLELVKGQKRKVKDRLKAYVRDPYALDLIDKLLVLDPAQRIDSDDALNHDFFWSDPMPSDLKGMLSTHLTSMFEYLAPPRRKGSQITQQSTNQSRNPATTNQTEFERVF
Chain of Mitogen-activated protein kinase kinase kinase 9 (Homo sapiens) (P80192 whole entry, looked up): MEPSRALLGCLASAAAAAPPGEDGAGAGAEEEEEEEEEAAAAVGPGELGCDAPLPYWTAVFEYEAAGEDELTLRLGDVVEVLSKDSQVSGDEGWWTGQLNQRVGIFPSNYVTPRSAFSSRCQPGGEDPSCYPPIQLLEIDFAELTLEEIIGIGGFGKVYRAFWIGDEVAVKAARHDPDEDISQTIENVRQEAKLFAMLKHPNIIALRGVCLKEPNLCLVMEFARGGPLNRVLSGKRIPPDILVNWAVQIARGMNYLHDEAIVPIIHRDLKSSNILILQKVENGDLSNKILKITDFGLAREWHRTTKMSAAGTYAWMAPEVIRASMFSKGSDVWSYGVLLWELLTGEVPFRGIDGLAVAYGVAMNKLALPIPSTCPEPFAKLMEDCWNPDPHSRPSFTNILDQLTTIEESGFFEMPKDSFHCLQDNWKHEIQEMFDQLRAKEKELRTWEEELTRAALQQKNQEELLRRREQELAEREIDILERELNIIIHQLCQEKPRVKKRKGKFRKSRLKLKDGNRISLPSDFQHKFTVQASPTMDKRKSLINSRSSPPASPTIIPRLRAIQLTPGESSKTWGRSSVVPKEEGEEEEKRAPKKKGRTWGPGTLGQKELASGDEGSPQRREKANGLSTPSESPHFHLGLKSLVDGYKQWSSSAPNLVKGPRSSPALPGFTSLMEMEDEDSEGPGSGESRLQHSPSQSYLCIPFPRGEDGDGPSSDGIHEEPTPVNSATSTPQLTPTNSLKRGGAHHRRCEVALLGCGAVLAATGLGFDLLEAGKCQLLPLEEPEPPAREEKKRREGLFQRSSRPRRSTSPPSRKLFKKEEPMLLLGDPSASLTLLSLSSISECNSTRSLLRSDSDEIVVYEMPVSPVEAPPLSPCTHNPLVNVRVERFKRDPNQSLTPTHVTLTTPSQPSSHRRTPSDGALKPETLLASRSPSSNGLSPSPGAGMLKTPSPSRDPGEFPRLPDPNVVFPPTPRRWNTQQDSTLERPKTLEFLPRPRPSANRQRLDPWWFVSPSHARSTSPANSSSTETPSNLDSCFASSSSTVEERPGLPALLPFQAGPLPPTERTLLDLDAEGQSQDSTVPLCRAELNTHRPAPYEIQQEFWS
Chain of Mitogen-activated protein kinase 10 (Homo sapiens) (P53779 whole entry): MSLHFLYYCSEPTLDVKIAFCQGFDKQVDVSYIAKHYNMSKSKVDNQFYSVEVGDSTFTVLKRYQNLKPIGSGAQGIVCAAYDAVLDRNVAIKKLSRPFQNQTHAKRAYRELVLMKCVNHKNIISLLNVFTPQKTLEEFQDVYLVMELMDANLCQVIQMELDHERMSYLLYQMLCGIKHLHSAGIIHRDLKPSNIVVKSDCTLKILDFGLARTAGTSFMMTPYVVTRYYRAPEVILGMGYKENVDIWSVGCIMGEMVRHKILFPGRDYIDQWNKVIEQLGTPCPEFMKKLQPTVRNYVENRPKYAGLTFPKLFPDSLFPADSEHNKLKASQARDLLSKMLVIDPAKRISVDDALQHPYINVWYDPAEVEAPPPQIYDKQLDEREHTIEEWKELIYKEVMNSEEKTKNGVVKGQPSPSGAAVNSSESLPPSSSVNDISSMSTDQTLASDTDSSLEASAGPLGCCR

## CNC(=O)c1ccccc1Oc1nc(Nc2cc(OC)c(OC)c(OC)c2)ncc1Br
[1]
  fold change (FC): 0.12
[2]
  inhibition: 3%
[3]
  fold change (FC): 0.07
[4]
  fold change (FC): 0

## CC(C)[C@H](NC(=O)c1cc(-c2cnn3cc(-c4ccc(OCCN5CCCCC5)cc4)cnc23)cs1)C(F)(F)F
[5]
  inhibition: 5%
[6]
  fold change (FC): 0.89
[7]
  fold change (FC): 0.15
[8]
  inhibition: 0%
[9]
  fold change (FC): 0

## O=C(N[C@@H](C1CC1)C(F)(F)F)c1cc(-c2cnn3cc(-c4ccc(F)cc4)cnc23)cs1
[10]
  fold change (FC): 0.1
[11]
  fold change (FC): 0.04
